pIC50: −log10 of the molar value.
What was measured:
[1] = In vitro antioxidant activity was measured as IC50, Inhibition concentration against Liposomal peroxidation.; format: functional, Glycine max
Summary of the method: (§1)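 Liposomes were made from soybean phosphatidylcholine. Oxidation was initiated and quantitated by the previously described method. Activity is expressed as IC50, the concentration inhibiting lipid peroxidation by 50%.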

Mus musculus [2] = assay: (§2) The compound was tested for acute toxicity and activity is expressed as deaths/5 mice after iv (400 mg/kg) administration.; format: functional
Summary of the method: (§3)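 Acute toxicity screen in mice given the compound intravenously at 400 mg/kg body weight, five mice per group. Read-out is the survival rate, reported as the number of deaths among the five animals.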

[3] = Lipophilicity expressed as log K'w.; format: physicochemical; conditions: reversed-phase HPLC
[4] = In vitro antioxidant activity was measured as IC50, inhibition concentration against neuronal peroxidation.; format: functional, Rattus norvegicus
Summary of the method: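 Rat cerebellar granule cells (from 8-day pups, 8-10 days in vitro) in glucose-free Na⁺-free Locke's, pH 7.3. Nitrone was preincubated 30 min, then FeCl₂ added at 100 µM final for 45 min. TBARS measured in the medium, with no-iron background subtracted. IC50 is the concentration inhibiting 50% of iron-induced oxidation.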

Mus musculus [5] = assay: (§4) The compound was tested for acute toxicity and activity is expressed as deaths/5 mice after iv (200 mg/kg) administration.; format: functional
Summary of the method: (§5)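 Acute toxicity screen in mice given the compound intravenously at 200 mg/kg body weight, five mice per group. Read-out is the survival rate, reported as the number of deaths among the five animals.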

[6] = Compound was tested for brain permeability at 200 mg/kg i.p. after 30 min; format: ADME, organism-based; set-up: dose 200 mg/kg, route intraperitoneal; conditions: in vivo, ip, 0.5 h
Summary of the method: (§6)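 Rats given a single ip dose of 200 mg/kg and killed at 30 or 60 min after dosing. Brains were removed, homogenized and extracted with CHCl₃/MeOH. Brain level is reported as µg/g wet weight.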

[7] = Compound was tested for brain permeability at 200 mg/kg i.p. after 60 min; format: ADME, organism-based; set-up: dose 200 mg/kg, route intraperitoneal; conditions: in vivo, ip, 1 h; summary of the method: as §6
[8] = Maintenance of cell viability by the compound was tested in vitro against cerebellar granule cell cultures from 8-day-old-rats; format: functional; conditions: Rattus norvegicus
Summary of the method: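 Cerebellar granule cultures from 8-day-old rats were used at 8-10 days in vitro. Cells got nitrone for 30 min, then 100 µM FeCl₂ for 45 min in Na⁺-free Locke's. MEM plus MTT was added for 4 h and the cells lysed in acidic 2-propanol. Read at A570-630, with cell death given relative to no-iron cells. Two separate experiments about 6 months apart.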

[9] = In vitro antioxidant activity was measured as IC50, Inhibitory concentration against Liposomal peroxidation.; format: functional, Glycine max; summary of the method: as §1
Rattus norvegicus [10] = assay: Compound was tested for rat brain permeability at 200 mg/kg i.p. after 60 min; format: ADME, organism-based; set-up: dose 200 mg/kg, route intraperitoneal; conditions: in vivo, ip, 1 h; summary of the method: as §6
Rattus norvegicus [11] = assay: Compound was tested for rat brain permeability at 200 mg/kg i.p. after 30 min; format: ADME, organism-based; set-up: dose 200 mg/kg, route intraperitoneal; conditions: in vivo, ip, 0.5 h; summary of the method: as §6
Mus musculus [12] = assay: as §2; format: organism-based; conditions: in vivo; summary of the method: as §3
Mus musculus [13] = assay: as §4; format: organism-based; conditions: in vivo; summary of the method: as §5

Compound | pIC50 [1] | Toxicity (Mus musculus [2]) | Log k'w [3] | pIC50 [4] | Toxicity (Mus musculus [5]) | Brain level [6] [µg/g] | Brain level [7] [µg/g] | pIC50 [8] | pIC50 [9] | Brain level (Rattus norvegicus [10]) [µg/g] | Brain level (Rattus norvegicus [11]) [µg/g] | Toxicity (Mus musculus [12]) | Toxicity (Mus musculus [13])
CC1(C)Cc2ccccc2C=[N+]1[O-] | 2.78 | 5 | 1.9 | 3.51 | 0 | 109 | 77 | – | – | – | – | – | –
CC(C)(C)/[N+]([O-])=C/c1ccccc1 | – | 4 | – | 2.59 | 1 | – | – | 2.59 | 1.84 | 38 | 51 | – | –
CC(=O)OC1c2ccccc2C=[N+]([O-])C1(C)C (centres undefined) | 2.68 | – | 1.95 | 3.08 | – | – | – | 3.18 | – | – | – | 0 | 0
[O-][N+]1=Cc2ccccc2C(O)C12CCCCC2 (centres undefined) | 3.27 | – | 2.1 | 3.28 | – | – | – | 3.23 | – | – | – | 0 | 0
[O-][N+]1=Cc2ccccc2C(O)C12CCCC2 (centres undefined) | 2.98 | – | 1.67 | 3.11 | – | – | – | 3.09 | – | – | – | 0 | 0
CC1(C)C(=O)c2ccccc2C=[N+]1[O-] | 3.03 | – | 1.65 | 3.08 | – | – | – | 3.05 | – | 67 | 103 | 1 | 0
CC1(C)C(O)c2ccccc2C=[N+]1[O-] (centres undefined) | 2.26 | 0 | 0.91 | 2.72 | 0 | 142 | 127 | 2.82 | – | – | – | – | –
O=C1c2ccccc2C=[N+]([O-])C12CCCC2 | 3.80 | – | 2.05 | 3.99 | – | – | – | – | – | – | – | 4 | 0
O=C1c2ccccc2C=[N+]([O-])C12CCCCC2 | 4.57 | – | 2.6 | 4.43 | – | – | – | 4.41 | – | – | – | 5 | 0
